# High-throughput results (PubChem)
# Compounds with a hit are over-represented: about 1.4% of the library has one in this group of screens.
# ARFGAP1 inhibitor: inhibits rat ARF GTPase activating protein 1; hit rate 0.26% among 360,000; Q62848; Arfgap1-stimulated ARF1 GTP hydrolysis, GDP FP detection; AID 651572; inhibition, % at 16.5 µM;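 active means inhibition above a per-plate limit, mean inhibition of low control wells plus 3 SD, cut at about 25% in these data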;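 further: 0% = DMSO wells with enzyme and 100% = wells lacking Arfgap1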
# Target sequence (Q62848 1-136 limits assumed): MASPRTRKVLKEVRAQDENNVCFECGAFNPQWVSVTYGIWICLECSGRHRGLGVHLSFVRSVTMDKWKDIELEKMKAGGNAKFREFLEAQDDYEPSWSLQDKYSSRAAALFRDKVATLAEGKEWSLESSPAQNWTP
#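 Repeats: one replicate per compound; assay system: rat Arfgap1 catalytic domain, aa 1-136; times: enzyme reaction 120 min at 25 °C after 20 min preincubation; detection: FP of antibody-bound GDP Alexa 633 tracer, ex 620/em 688 nm; benchmarks: high control wells lacking Arfgap1, low control full reaction with DMSO; reagent: human ARF1(Δ1-17)-GTP substrate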
# MsrA inhibitor: inhibitors of bovine MsrA. purified bovine MsrA, absorbance read-out. inhibition, % at 15.5 µM. hit rate 0.75% among 360,000. AID 651718; in the data active means inhibition above about 4.5%;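 further: 0% = vehicle wells with enzyme and 100% = reference inhibitor wells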
# ASAP1 inh: blocks human ASAP1-stimulated Arf1 GTP hydrolysis; hit rate 0.19% among 360,000; inhibition, % at 16.5 µM; GDP FP detection; in the data active means inhibition above about 25%;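 further: 0% = vehicle with enzyme and substrate and 100% = no enzyme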
# Target sequence (Q9ULH1 325-724 limits assumed): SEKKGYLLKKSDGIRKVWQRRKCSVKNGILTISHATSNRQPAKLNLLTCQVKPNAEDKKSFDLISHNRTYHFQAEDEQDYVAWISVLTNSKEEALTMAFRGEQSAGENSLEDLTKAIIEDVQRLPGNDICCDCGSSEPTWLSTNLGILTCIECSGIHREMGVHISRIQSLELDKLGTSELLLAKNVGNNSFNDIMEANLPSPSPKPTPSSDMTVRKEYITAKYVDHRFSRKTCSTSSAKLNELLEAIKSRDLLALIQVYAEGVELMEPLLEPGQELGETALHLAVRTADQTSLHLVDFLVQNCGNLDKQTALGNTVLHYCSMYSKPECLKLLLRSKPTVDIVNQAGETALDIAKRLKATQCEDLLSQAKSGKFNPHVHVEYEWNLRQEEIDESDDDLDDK
# bovine MsrA act: activators of bovine methionine sulfoxide reductase A. purified bovine MsrA, absorbance read-out. activation, % at 10.6 µM. hit rate 0.3% among 360,000. AID 602163; in the data active means activation above about 7.5%;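 further: 0% = vehicle and 100% = reference activator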
# * hit, by the source's call; nt = no result shown.
SMILES,ARFGAP1 inhibitor,MsrA inhibitor,ASAP1 inh,bovine MsrA act
COC(=O)c1ccccc1NC(=O)c1cnc2sccn2c1=O,-10,1,1,-2
COc1ccc(N2C(=O)CN=C2Nc2nc(C)cc(C)n2)cc1,-7,4.5*,-8,-1
O=C(O)CCC(=O)Nc1ccc(-c2nc3ccc(C(=O)c4ccccc4)cc3[nH]2)cc1,-1,4.6*,-4,-4
CC(Nc1cc(N2CCN(C(=O)C(C)(C)C)CC2)ccc1[N+](=O)[O-])c1ccccc1 (configuration not stated),-4,11*,4,-2
N#Cc1nc(-c2ccccc2F)oc1N1CCCC1,7,2,4,-2
Oc1ccc(/C=N/n2c(-c3ccccc3)n[nH]c2=S)cc1Br,4,4.6*,9,1
CCN1C(=O)N/C(=C/c2cc(C)n(Cc3ccccc3)c2C)C1=O,-3,4.6*,-6,-7
O=C(N/N=C/c1ccc2c(c1)OCO2)c1ccc(NC(=O)c2ccccc2Cl)cc1,-3,5.2*,9,-13
COc1cc(OC)c(OC)cc1/C=N/N(C)c1ccccc1,-1,3,-4,-1
COc1ccc(CNC(=O)c2cc(-c3ccco3)on2)cc1,-10,1,-1,22*
O=C1c2ccccc2-c2nc3ccccc3nc21,6,0,7,4
CN1CCc2cc3c(c4c2[C@H]1[C@H](O)c1ccccc1-4)OCO3,3,0,9,37*
O=C(O)c1cc(O)ccc1N=Nc1ccccc1,3,4.6*,7,-2
CN(C)S(=O)(=O)n1cc(/C=C(\NC(=O)c2ccccc2Cl)C(=O)N2CCCC2)c2ccccc21,5,-1,19,-3
CCOc1cc([N+](=O)[O-])cc(/C=C2/NC(=O)N(Cc3ccccc3F)C2=O)c1O,14,4.6*,10,-4
CCCCN1C(=O)C(=O)N(CC(=O)c2ccc3c(c2)CCCC3)C1=O,16,0,0,-8
C[C@H](CO)N1C[C@H](C)[C@@H](CN(C)S(=O)(=O)c2ccccc2)Oc2c(NC(=O)Nc3ccc4c(c3)OCO4)cccc2C1=O,0,0,-5,-1
O=C1CCCC(O)=C1C=Nc1ccc(O)cc1,8,4.6*,-14,-4
CCCn1c(/C=N/Nc2nc3ccccc3[nH]2)nc2ccccc21,13,2,1,4
CC(=O)Nc1nc(C)c(-c2csc(Nc3cccc([N+](=O)[O-])c3)n2)s1,10,1,12,-12
CC(=O)N1CCN(c2ccc([N+](=O)[O-])cc2C#N)CC1,-2,4.6*,15,2
CCOC(=O)C1CCCN(C(=O)c2cc(C)n(C(C)(C)C)n2)CC1 (configuration not stated),15,1,4,2
CCCCN1C2CCCC1CC(NC(=O)c1cccc(Cl)c1)C2 (configuration not stated),-1,-2,-2,-2
Cn1c(=O)c(=O)n(C)c2cc(N3CCCC3)c(NS(=O)(=O)c3ccc(F)cc3)cc21,11,3,-2,-2
COC(=O)c1c(NC(=O)c2cccs2)sc2c1CCC(C)C2 (configuration not stated),-1,0,-1,8.3*
SMILES,ARFGAP1 inhibitor,MsrA inhibitor,ASAP1 inh,bovine MsrA act
O=C(Oc1ccc(NC(=O)c2cc3c(cc2Br)OCO3)cc1)c1ccccc1,13,0,-4,-6
CCS(=O)(=O)N1CCN(c2ccc([N+](=O)[O-])c(NC(C)c3ccccc3)c2)CC1 (configuration not stated),-5,7.3*,-5,-4
Cc1oc2c(CN(C)C)c(O)ccc2c(=O)c1-c1cscn1,-10,4.8*,12,-5
C=CCn1cnnc1SCC(=O)N(C)CC1COc2ccccc2O1 (configuration not stated),-4,0,-4,-5
c1ccc(N2CCN(c3nc4ccccc4n4cnnc34)CC2)cc1,-2,2,19,-3
O=C(C[n+]1ccc(C(=O)NCc2ccccc2)cc1)c1ccc(Cl)cc1,16,-1,2,-6
Cc1cc(N)ncc1[N+](=O)[O-],0,4.6*,-5,-7
Cc1c(/C(O)=C2\C(=O)C(=O)N(CCN(C)C)C2c2cccs2)cnn1-c1ccccc1 (configuration not stated),17,4.6*,-13,-7
Cc1ccsc1/C=N/NC(=O)c1c[nH]c2ccccc12,7,5.1*,16,-4
CCSc1n[nH]c(=S)s1,1,-1,0,8.5*
CCOC(=O)C1CCN(C(=O)COc2ccc(S(=O)(=O)N3CCCC3)cc2C)CC1,5,0,-8,0
COc1ccc(/C=C/c2nc3ccccc3n2C)cc1,-9,5.5*,11,-14
COC(=O)c1cccc(-c2ccc(C(c3c(C)[nH][nH]c3=O)c3c(C)[nH][nH]c3=O)o2)c1,32*,1,26*,-4
O=[N+]([O-])/C(C(=C(Cl)Cl)N1CCOCC1)=C1\NCCO1,4,2,1,-1
Cc1cc(C(=O)N/N=C/C=C/c2ccc3c(c2)OCO3)n[nH]1,3,8.9*,-15,-6
Oc1ccc(N=Cc2ccc(-c3cccs3)s2)cc1,-1,5.2*,5,-9
CCCCNC(=S)N/N=C/c1ccc(C#N)cc1,2,4.7*,-7,-2
CCC(C)(C)NC(=O)C(c1ccccn1)N(C(=O)c1csnn1)c1ccc(C)cc1 (configuration not stated),8,-1,5,-3
O=C(Nc1cccc(NC(=O)c2c(F)cccc2F)n1)c1c(F)cccc1F,25*,0,14,-8
O=C(O)C(CO)N=Cc1c(O)c2ccccc2oc1=O (configuration not stated),-7,4.6*,-2,-9
NC(=S)N=Nc1c(O)[nH]c2ccc(F)cc12,-1,4.5*,3,-2
CCN(CC(=O)Nc1ccc([N+](=O)[O-])cc1OC)c1ccccc1,0,4.8*,10,-3
Cc1ccc2nc(-c3ccc(NC(=O)COCC(=O)O)cc3)sc2c1,-8,4.5*,-3,-5
CN1CCN(C(=O)Nc2cccc(-c3ccccc3)c2)CC1,14,4.6*,-8,-5
Cc1c(C(=O)N/N=C/c2ccccc2)sc(=S)n1C,26*,3,-1,1
SMILES,ARFGAP1 inhibitor,MsrA inhibitor,ASAP1 inh,bovine MsrA act
CN(c1ccc(Cl)cc1)c1cc2c(c3c1ccn3C)C1CCC2O1 (configuration not stated),3,-1,9,-5
O=c1cc(CSc2ccccc2)[nH]c2ccccc12,4,0,0,-1
C[C@H]1COc2cccc(N3CCCC3)c2S(=O)(=O)N1,13,1,-11,nt
CCOc1ccc(C(=O)N[C@H](C(=O)Nc2cccc(S(=O)(=O)N3CCOCC3)c2)C(C)C)cc1,-7,2,-4,-1
O=C(Oc1cc2oc(=O)cc(-c3ccccc3)c2cc1Cl)C1CCCCC1,4,18*,3,-2
S=C1Cc2ccccc2N1,6,-1,16,26*
C[C@@H]1CN([C@H](C)CO)C(=O)c2cc(NC(=O)Nc3ccc(C(F)(F)F)cc3)ccc2O[C@H]1CN(C)S(=O)(=O)c1cccs1,11,-1,26*,-8
O=c1cnnc(N/N=C/c2cccs2)[nH]1,4,4.6*,5,-4
